Assay results from ChEMBL document CHEMBL4619811, “Systematic Investigation of the Permeability of Androgen Receptor PROTACs” (ACS Med Chem Lett, 2020).
Calls of active or inactive are those of the source. The rule behind the calls is not given here.

Key:
[1] = Apparent permeability in pH 7.4 ammonium acetate buffer incubated for 5 hrs by PAMPA; assay type: ADME
Outline: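 Passive permeability by PAMPA, reported as Papp in 10–6 cm s–1. Values under the limit of quantification were flagged as BLQ. Compound recovery in the assay was also determined.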

Albumin = Albumin (Homo sapiens, UniProt P02768); assay: Binding affinity to HSA assessed as free fraction by HPLC analysis; assay type: ADME; conditions: isolated protein
Albumin, sequence (P02768 whole entry): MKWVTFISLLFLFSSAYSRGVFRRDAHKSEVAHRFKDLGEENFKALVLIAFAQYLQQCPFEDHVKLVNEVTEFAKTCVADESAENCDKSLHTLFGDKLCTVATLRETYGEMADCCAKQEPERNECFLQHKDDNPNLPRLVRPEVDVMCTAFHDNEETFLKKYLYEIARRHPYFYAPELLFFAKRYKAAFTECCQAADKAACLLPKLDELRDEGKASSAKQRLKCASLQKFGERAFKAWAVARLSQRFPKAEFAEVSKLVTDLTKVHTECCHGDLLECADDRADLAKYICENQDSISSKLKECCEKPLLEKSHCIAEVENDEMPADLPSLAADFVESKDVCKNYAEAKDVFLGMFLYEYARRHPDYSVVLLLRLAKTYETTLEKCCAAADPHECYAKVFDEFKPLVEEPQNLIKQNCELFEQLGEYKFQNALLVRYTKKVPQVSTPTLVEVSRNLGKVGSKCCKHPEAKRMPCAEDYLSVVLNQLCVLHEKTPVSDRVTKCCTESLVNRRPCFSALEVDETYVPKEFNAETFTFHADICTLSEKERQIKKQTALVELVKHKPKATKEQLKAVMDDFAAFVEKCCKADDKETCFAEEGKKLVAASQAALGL

[2] = Chromatographic hydrophobicity index, log D of the compound at pH 7.4 by HPLC analysis; assay type: physicochemical; conditions: buffer
[3] = Apparent permeability from apical to basolateral side in human Caco2 cells at 10 uM incubated for 120 mins; assay type: ADME, cell-based; conditions: Caco-2
Outline: (§1)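 Polarized Caco-2 cell monolayer, permeability measured in both directions (apical to basolateral and basolateral to apical), reported as Papp in 10–6 cm s–1. Efflux ratio taken as the ratio of the directional permeabilities. Compound recovery also determined.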

[4] = Apparent permeability from basolateral to apical side in human Caco2 cells at 10 uM incubated for 120 mins; assay type: ADME, cell-based; conditions: Caco-2; outline: as §1
[5] = Efflux ratio of apparent permeability across basolateral to apical membrane over apical to basolateral membrane in human Caco2 cells at 10 uM incubated for 120 mins; assay type: ADME, cell-based; conditions: Caco-2; outline: as §1
[6] = target: T1, von Hippel-Lindau disease tumor suppressor/Androgen receptor (Homo sapiens, UniProt P10275+P40337); assay: Protac activity at VHL/androgen receptor in human LNCaP cells assessed as induction of androgen receptor protein degradation at 1 uM incubated for 6 hrs by Western blot analysis relative to control; assay type: cell-based
Target sequence in this assay (P10275 whole entry, looked up): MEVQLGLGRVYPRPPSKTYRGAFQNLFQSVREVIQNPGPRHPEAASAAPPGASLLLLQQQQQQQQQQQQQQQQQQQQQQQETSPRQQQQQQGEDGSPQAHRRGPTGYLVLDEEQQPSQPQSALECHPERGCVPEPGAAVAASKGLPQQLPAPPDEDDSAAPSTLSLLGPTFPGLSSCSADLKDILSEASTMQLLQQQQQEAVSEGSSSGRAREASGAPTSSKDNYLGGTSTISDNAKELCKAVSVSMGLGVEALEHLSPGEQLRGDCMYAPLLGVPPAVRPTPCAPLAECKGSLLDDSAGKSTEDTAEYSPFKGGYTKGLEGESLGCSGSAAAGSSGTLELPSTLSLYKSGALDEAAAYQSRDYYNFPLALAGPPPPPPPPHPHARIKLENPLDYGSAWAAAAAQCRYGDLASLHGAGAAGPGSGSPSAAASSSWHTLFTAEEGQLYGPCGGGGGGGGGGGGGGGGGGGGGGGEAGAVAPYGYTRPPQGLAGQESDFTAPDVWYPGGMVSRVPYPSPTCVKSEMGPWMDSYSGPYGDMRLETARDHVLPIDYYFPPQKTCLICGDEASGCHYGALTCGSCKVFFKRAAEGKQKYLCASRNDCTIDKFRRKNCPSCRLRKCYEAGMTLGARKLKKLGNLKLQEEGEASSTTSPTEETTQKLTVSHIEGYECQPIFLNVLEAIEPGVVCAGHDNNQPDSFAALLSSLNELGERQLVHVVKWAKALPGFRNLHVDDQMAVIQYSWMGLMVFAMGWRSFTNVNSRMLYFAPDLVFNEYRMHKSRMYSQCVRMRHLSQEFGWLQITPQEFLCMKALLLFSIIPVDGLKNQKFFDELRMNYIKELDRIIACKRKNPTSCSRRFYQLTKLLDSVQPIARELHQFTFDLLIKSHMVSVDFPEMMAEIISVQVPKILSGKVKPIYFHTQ
Target sequence in this assay (P40337 whole entry, looked up): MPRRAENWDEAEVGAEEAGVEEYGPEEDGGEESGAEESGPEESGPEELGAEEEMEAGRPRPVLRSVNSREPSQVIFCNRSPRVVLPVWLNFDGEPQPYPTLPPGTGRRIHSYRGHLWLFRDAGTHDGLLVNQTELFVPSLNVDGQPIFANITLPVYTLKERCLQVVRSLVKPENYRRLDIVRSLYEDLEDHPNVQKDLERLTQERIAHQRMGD

[7] = target: T1, von Hippel-Lindau disease tumor suppressor/Androgen receptor; assay: Protac activity at VHL/androgen receptor in human LNCaP cells assessed as induction of androgen receptor protein degradation incubated for 6 hrs by Western blot analysis; assay type: cell-based
Outline: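 Androgen-dependent LNCaP prostate adenocarcinoma cells treated across a concentration range, then AR protein levels normalized and plotted against concentration. DCMAX is the percentage of AR cleared; DC50 is the concentration giving half of DCMAX. At least 5 independent experiments, each in triplicate. Significance by ANOVA with Dunnett's test.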

[8] = target: T1, von Hippel-Lindau disease tumor suppressor/Androgen receptor; assay: Protac activity at VHL/androgen receptor in human LNCaP cells assessed as induction of androgen receptor protein degradation incubated for 6 hrs by Western blot analysis relative to control; assay type: cell-based
Outline: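 LNCaP cells (androgen-dependent human prostate adenocarcinoma) were exposed to a concentration series of PROTAC. AR protein levels were normalized and plotted against PROTAC concentration. DCMAX is the percentage of AR cleared, and DC50 is the concentration clearing half of DCMAX. Data come from at least 5 independent experiments run in triplicate, with ANOVA (Dunnett's) for significance.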
Target sequence in this assay (P10275 whole entry, looked up): as the sequence (P10275 whole entry, looked up) above
Target sequence in this assay (P40337 whole entry, looked up): as the sequence (P40337 whole entry, looked up) above

SMILES | Papp at 5 h [1] [×10⁻⁶ cm/s] | Activity (Albumin) [%] | CHI [2] | Papp A→B at 2 h, 10 µM [3] [×10⁻⁶ cm/s] | Papp B→A at 2 h, 10 µM [4] [×10⁻⁶ cm/s] | efflux ratio at 2 h, 10 µM [5] | further results
Cc1ncsc1-c1ccc(CNC(=O)[C@@H]2C[C@@H](O)CN2C(=O)[C@@H](NC(=O)COCC(F)(F)C(F)(F)C(F)(F)COCCCOc2ccc(N3C(=S)N(c4ccc(C#N)c(C(F)(F)F)c4)C(=O)C3(C)C)cc2)C(C)(C)C)cc1 | < 1 | 7 | 6.3 | 0.26 | < 0.79 | < 3 | –
CN1C(=O)N(c2ccc(C#N)c(C(F)(F)F)c2)C(=O)C1(C)c1ccc(O)cc1 (stereo not drawn) | 8.3 | > 5 | 4.4 | – | – | – | –
CC(O)(COc1ccc(OCCOCCOCCOCCOc2cccc3c2CN([C@H]2CCC(=O)NC2=O)C3=O)cc1)C(=O)Nc1ccc(C#N)c(C(F)(F)F)c1 (stereo partly drawn) | 0.4 | – | – | – | – | – | –
Cc1ncsc1-c1ccc(CNC(=O)[C@@H]2C[C@@H](O)CN2C(=O)[C@@H](NC(=O)COCCCOCCCCOc2ccc(N3C(=S)N(c4ccc(C#N)c(C(F)(F)F)c4)C(=O)C3(C)C)cc2)C(C)(C)C)cc1 | < 1 | 10 | 6 | < 27 | 1.4 | > 0.5 | –
O=C1CCC(N2C(=O)c3cccc(O)c3C2=O)C(=O)N1 (stereo not drawn) | 2 | > 5 | 0.4 | – | – | – | Activity [6]: 23%
CN1C(=O)N(c2ccc(C#N)c(C(F)(F)F)c2)C(=O)C1(C)c1ccc(OCCOCCOCCOCCOc2cccc3c2CN([C@H]2CCC(=O)NC2=O)C3=O)cc1 (stereo partly drawn) | 0.3 | – | – | – | – | – | –
O=C1CC[C@H](N2Cc3c(O)cccc3C2=O)C(=O)N1 | – | > 5 | 0.2 | – | – | – | –
CC1(C)C(=O)N(c2ccc(C#N)c(C(F)(F)F)c2)C(=S)N1c1ccc(O)cc1 | 4.6 | > 5 | 5 | – | – | – | –
Cc1ncsc1-c1ccc(CNC(=O)[C@@H]2C[C@@H](O)CN2C(=O)[C@@H](NC(=O)CCOCCOCCOCCOc2ccc(N3C(=S)N(c4ccc(C#N)c(C(F)(F)F)c4)C(=O)C3(C)C)cc2)C(C)(C)C)cc1 | < 1 | 11 | 5.1 | < 0.69 | 2.6 | > 12 | –
N#Cc1ccc(N2CCC[C@@H]2C(O)CO)cc1C(F)(F)F (stereo partly drawn) | 13.3 | > 5 | – | – | – | – | –
Cc1ncsc1-c1ccc(CNC(=O)[C@@H]2C[C@@H](O)CN2C(=O)[C@@H](NC(=O)COCCCOc2ccc(-c3ccc(N4C(=S)N(c5ccc(C#N)c(C(F)(F)F)c5)C(=O)C4(C)C)cc3)cc2)C(C)(C)C)cc1 | < 1 | 7 | 6.2 | – | – | – | –
N#Cc1ccc(N2CCC[C@@H]2C(O)COCCOCCOCCOCCOC23CC4CC(CC(C4)C2)C3)cc1C(F)(F)F (stereo partly drawn) | 2.3 | – | – | – | – | – | –
CC(O)(COc1ccc(OCCOCCOCCOCCOc2cccc3c2C(=O)N(C2CCC(=O)NC2=O)C3=O)cc1)C(=O)Nc1ccc(C#N)c(C(F)(F)F)c1 (stereo not drawn) | 0.3 | – | – | – | – | – | –
CC1(C)C(=O)N(c2ccc(C#N)c(C(F)(F)F)c2)C(=S)N1c1ccc(OCCOCCOCCOCCOc2cccc3c2C(=O)N(C2CCC(=O)NC2=O)C3=O)cc1 (stereo not drawn) | < 1 | – | – | 1.7 | 14.1 | 8.4 | Activity [7]: inactive
OC12CC3CC(CC(C3)C1)C2 | – | > 5 | 7.9 | – | – | – | Activity [6]: 18%
Cc1ncsc1-c1ccc(CNC(=O)[C@@H]2C[C@@H](O)CN2C(=O)[C@@H](NC(=O)CCOCCOCCOc2ccc(C(=O)N[C@H]3C(C)(C)[C@H](Oc4ccc(C#N)c(C(F)(F)F)c4)C3(C)C)cc2)C(C)(C)C)cc1 | < 1 | 8 | 5.8 | – | – | – | –
Cc1ncsc1-c1ccc(CNC(=O)[C@@H]2C[C@@H](O)CN2C(=O)[C@@H](NC(=O)COCC(F)(F)COc2ccc(-c3ccc(N4C(=S)N(c5ccc(C#N)c(C(F)(F)F)c5)C(=O)C4(C)C)cc3)cc2)C(C)(C)C)cc1 | < 1 | 6 | 6.1 | – | – | – | –
CC1(C)C(=O)N(c2ccc(C#N)c(C(F)(F)F)c2)C(=S)N1c1ccc(OCCOCCOCCOCCOC23CC4CC(CC(C4)C2)C3)cc1 | < 1 | – | – | 0.15 | 0.22 | 1.5 | –
CC1(C)C(=O)N(c2ccc(C#N)c(C(F)(F)F)c2)C(=S)N1c1ccc(OCCOCCOCCOCCOc2cccc3c2CN([C@H]2CCC(=O)NC2=O)C3=O)cc1 | – | – | – | – | – | – | %max [8]: 33%; DC50 [7]: 10 nM
Cc1ncsc1-c1ccc(CNC(=O)[C@@H]2C[C@@H](O)CN2C(=O)[C@@H](NC(=O)COCCCCCOc2ccc(C(=O)N[C@H]3C(C)(C)[C@H](Oc4ccc(C#N)c(C(F)(F)F)c4)C3(C)C)cc2)C(C)(C)C)cc1 | < 1 | 7 | 6.7 | – | – | – | –
Cc1ncsc1-c1ccc(CNC(=O)[C@@H]2C[C@@H](O)CN2C(=O)[C@@H](NC(=O)COCCCOCC(F)(F)C(F)(F)COc2ccc(N3C(=S)N(c4ccc(C#N)c(C(F)(F)F)c4)C(=O)C3(C)C)cc2)C(C)(C)C)cc1 | < 1 | 7 | 6.1 | 0.33 | 0.33 | > 3 | –
Cc1ncsc1-c1ccc(CNC(=O)[C@@H]2C[C@@H](O)CN2C(=O)[C@@H](NC(=O)COCCCOCCCCCOc2ccc(N3C(=S)N(c4ccc(C#N)c(C(F)(F)F)c4)C(=O)C3(C)C)cc2)C(C)(C)C)cc1 | < 1 | 9 | 6.3 | 0.35 | 0.24 | 0.7 | –
CC(O)(COc1ccc(O)cc1)C(=O)Nc1ccc(C#N)c(C(F)(F)F)c1 (stereo not drawn) | 1.4 | > 5 | 4 | – | – | – | Activity [6]: 23%
